Activity calls are given as the source filed them. The calls are words filed in the database; no cut-off is given here.
Key:
[1] = Antioxidant activity in ethyl alcohol assessed as trolox equivalents of ABTS radical scavenging activity after 6 mins by TEAC assay; assay type: functional
Procedure, shortened: (§1)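 ABTS (7 mM in water) reacted with 2.45 mM persulfate (final) for 12–16 h in the dark at room temperature. Diluted in ethanol or 0.05 M PBS pH 7.4 to A734 0.70 ± 0.02. Compound added at 2.5–12.5 µM, read at 734 nm after 6 min at 25 °C. TEAC = slope of % inhibition vs concentration divided by Trolox slope. Three independent experiments.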

[2] = Antioxidant activity in 0.05 M phosphate buffered saline assessed as trolox equivalents of ABTS radical scavenging activity after 6 mins by TEAC assay; assay type: functional; procedure, shortened: as §1
[3] = tested on: RAW264.7; assay: Antiinflammatory activity in mouse RAW264.7 cells assessed as inhibition of LPS-induced nitrite production after 24 hrs by Griess method; assay type: functional, cell-based
Procedure, shortened: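 Seeding, medium, overnight culture and treatment as for ROS: LPS 100 ng/mL plus compound at 12.5–100 µM for 24 h. Culture medium mixed with an equal volume of Griess reagent (1% sulphanilamide, 0.1% naphthylethylenediamide, 5% phosphoric acid). Absorbance read at 550 nm and expressed as % of LPS-only mean. n = 6, three repeats.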

[4] = tested on: RAW264.7; assay: Antiinflammatory activity in mouse RAW264.7 cells assessed as inhibition of LPS-induced ROS production after 24 hrs using DCFH-DA by fluorescent microplate reader; assay type: functional, cell-based
Procedure, shortened: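 Cells seeded 5*10^4/well and kept overnight at 37 °C, 5% CO2 in DMEM with 10% heat-inactivated FCS and L-glutamine. Fresh medium, then LPS (E. coli 0127:B8, 100 ng/mL) with or without compound (12.5–100 µM) for 24 h. C400 (2 µg/mL) added for a further 2 h. Fluorescence read at ex 485/em 555 nm. Reported as % of LPS-only mean. n = 6, three repeats.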

[5] = tested on: RAW264.7; assay: Antiinflammatory activity in mouse RAW264.7 cells assessed as inhibition of LPS-induced TNF-alpha production at 50 uM after 1.5 hrs by ELISA; assay type: functional, cell-based
Procedure, shortened: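 Cells seeded 2*10^5/well and cultured overnight as above. Fresh medium, then LPS (100 ng/mL) alone or with compound for 1.5 h. TNFα in medium measured with a mouse TNFα ELISA kit, read at 450 nm. Reported as % of LPS-only mean. n = 3, three repeats. Groups compared at p<0.05.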

SMILES | Ratio [1] | Ratio [2] | inhibition [3] | inhibition [4] | inhibition [5]
Oc1ccc(/C=C/c2cc(O)cc(O)c2)cc1 | 1 | 1.3 | Dose-dependent effect | Dose-dependent effect | Active
COc1cc(OC)cc(C2=C(c3cc(OC)cc(OC)c3)C(C)(C)NC2(C)C)c1 | – | – | Dose-dependent effect | Dose-dependent effect | Active
CC1(C)C=C(/C=C/c2cc(O)cc(O)c2)CC(C)(C)N1[O] | 0.92 | – | Dose-dependent effect | Dose-dependent effect | Active
COc1cc(/C=C/C2=CC(C)(C)N(O)C(C)(C)C2)cc(OC)c1 | – | 0.28 | – | – | –
COc1cc(/C=C/C2=CC(C)(C)NC(C)(C)C2)cc(OC)c1 | 0.32 | 0.02 | Dose-dependent effect | Dose-dependent effect | Active
CC1(C)C(c2ccc(O)cc2)=C(c2cc(O)cc(O)c2)C(C)(C)N1[O] | 1.02 | – | Dose-dependent effect | Dose-dependent effect | inactive
CC1(C)C=C(/C=C/C2=CC(C)(C)N(O)C(C)(C)C2)CC(C)(C)N1O | – | 0.37 | – | – | –
CC1(C)C=C(/C=C/C2=CC(C)(C)N([O])C(C)(C)C2)CC(C)(C)N1[O] | 0.22 | – | Dose-dependent effect | Dose-dependent effect | Active
COc1cc(/C=C/C2=CC(C)(C)N([O])C(C)(C)C2)cc(OC)c1 | 0.2 | – | Dose-dependent effect | Dose-dependent effect | –
CC1(C)c2ccc(/C=C/c3cc(O)cc(O)c3)cc2C(C)(C)N1O | – | 0.67 | – | – | –
CC1(C)C=C(/C=C/c2cc(O)cc(O)c2)CC(C)(C)N1O | – | 0.62 | – | – | –
COc1ccc(/C=C/c2cc(OC)cc(OC)c2)cc1 | 0.04 | – | – | – | –
CC1(C)c2ccc(/C=C/c3cc(O)cc(O)c3)cc2C(C)(C)N1[O] | 0.98 | – | Dose-dependent effect | Dose-dependent effect | Active

Reference: ChEMBL document CHEMBL1926548, “Synthesis and study of new paramagnetic resveratrol analogues” (Bioorg Med Chem, 2011)
